High-throughput results deposited in PubChem BioAssay by Broad Institute.
DENV2 CPE rescue: inhibitors of DENV2 cytopathic effect, primary screen, cell-based, plate reader, single concentration. DENV2-infected cells, cytopathic effect rescue. CPE inhibition, % at 9.99 µM. 350,000 compounds, 1.7% hits. AID 651640, 2012; in the data active = CPE inhibition above about 20%, passing the limit was not always enough; inconclusive = no clear call, values can overlap the other calls; tested in BHK-21 cells;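 note: 0% = median of neutral control wells and 100% = median of positive control wells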
SIRT5 inh: SIRT5 desuccinylase inhibitors, primary screen, biochemical, fluorescence imaging, single point, set 5; AID 652115, 2013; NAD-dependent protein deacylase sirtuin-5, mitochondrial (Homo sapiens), Q9NXA8; 330,000 compounds, 1.1% hits; inhibition, % at 15 µM; Purified SirT5, succinyl-peptide AMC, trypsin-coupled fluorescence; in the data active = inhibition above about 15%; inconclusive = no clear call, values can overlap the other calls
E-selectin induc: E-selectin induction in HUVECs, primary screen, imaging, HUVEC, immunofluorescence imaging, single point. 260,000 compounds, 0.37% hits. AID 686992, 2013. normalized: neutral wells 0, TNF-alpha wells 100. activation, % at 7.58 µM. P16581;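 active = mean E-selectin-positive cell signal at least 10% of the positive control, reached in at least 60% of replicates, without over 20% cell loss; inconclusive = no rule given, readout overlaps actives, possibly toxicity-flagged; inactive = the rest, including those meeting only one limit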
Target sequence (P16581 whole entry, looked up): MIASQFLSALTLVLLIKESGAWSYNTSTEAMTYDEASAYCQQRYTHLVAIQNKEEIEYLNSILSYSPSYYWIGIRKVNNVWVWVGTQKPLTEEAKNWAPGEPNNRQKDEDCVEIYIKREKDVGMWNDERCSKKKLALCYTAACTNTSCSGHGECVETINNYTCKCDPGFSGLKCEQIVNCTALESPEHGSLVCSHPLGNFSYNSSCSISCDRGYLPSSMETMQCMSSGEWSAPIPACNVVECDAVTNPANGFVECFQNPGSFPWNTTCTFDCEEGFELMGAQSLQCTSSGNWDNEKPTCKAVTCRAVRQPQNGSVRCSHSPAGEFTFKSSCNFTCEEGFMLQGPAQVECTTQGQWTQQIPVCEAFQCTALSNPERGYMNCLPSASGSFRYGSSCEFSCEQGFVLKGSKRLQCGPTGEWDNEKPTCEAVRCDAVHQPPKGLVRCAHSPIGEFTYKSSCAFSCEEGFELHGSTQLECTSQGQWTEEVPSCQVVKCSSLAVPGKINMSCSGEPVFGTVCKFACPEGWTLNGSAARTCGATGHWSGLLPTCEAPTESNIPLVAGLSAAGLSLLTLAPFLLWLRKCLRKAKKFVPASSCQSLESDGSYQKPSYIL
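Read-out basis: % PE-positive cells; Test system: HUVEC primary endothelial cells; Technique: immunofluorescence imaging; Dosing: single-point compound dose.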
* marks the source's active call; other numbers are inactive results; ? = inconclusive; nt = no result shown; ! = a repeat was not active. An excerpt weighted towards active compounds, which were near 2.8% of everything screened.

SMILES | DENV2 CPE rescue | SIRT5 inh | E-selectin induc
COc1ccccc1CN1[C@H](CO)[C@@H](c2ccccc2)C12CN(C(=O)c1ccccn1)C2 | 89* | -1 | 0
CCOC(=O)C1CCc2c(ccc3ccccc23)N1CCC#N (centres undefined) | -1 | 35* | 0
COCc1cc(C)nc(Nc2ccccc2C)c1C#N | -2 | -4 | nt
Cc1noc(C)c1S(=O)(=O)N(C)C[C@@H]1OCCCC[C@H](C)Oc2ccc(NC(=O)NC(C)C)cc2C(=O)N([C@H](C)CO)C[C@H]1C | 86* | 8 | nt
C[C@@H]1CN([C@@H](C)CO)C(=O)Cc2cc(NC(=O)CCN3CCOCC3)ccc2O[C@@H]1CN(C)C(=O)NC1CCCCC1 | nt | nt | 0
CO[C@H]1CN(C)C(=O)c2ccc(NC(C)=O)cc2OC[C@H](C)N(C(=O)c2ccc(F)cc2)C[C@H]1C | -8 | 8 | 0
N#C[C@H]1[C@@H](c2ccc(/C=C/c3ccccc3)cc2)[C@@H](CO)N1C(=O)C1CCCC1 | 5 | 2 | 2
COc1cccc(NC(=O)CN(C)C(=O)c2cccc(NS(=O)(=O)c3ccccc3)c2)c1 | 2 | 0 | 1
CC(=O)N1CC(=O)N2[C@H](CO)[C@@H](c3ccc(C#Cc4cccnc4)cc3)[C@@H]2C1 | 26* | -2 | 0
COc1cc(/C=C/C(=O)O)cc(S(=O)(=O)Nc2cc(S(=O)(=O)N3CCCCC3)ccc2Cl)c1OC | -3 | nt | 0
Cc1ccccc1C(=O)Nc1ccc2nc3n(c(=O)c2c1)CCCC3 | -1 | -2 | 0
COc1ccc(CN(C)C[C@@H]2OCCCC[C@@H](C)Oc3ccc(NC(=O)CCC(F)(F)F)cc3C(=O)N([C@H](C)CO)C[C@H]2C)cc1 | 30* | 6 | 0
COc1ccc([Si](C)(C)[C@H]2[C@H](CCO)O[C@@]3(C(=O)N(Cc4ccccc4)c4ccc(NC(C)=O)cc43)[C@@H]2C)cc1 | 19 | 3 | nt
C=CCC[C@@H](Cc1ccc(F)cc1)C(=O)OC[C@H]1CCCN1C(=O)[C@@H](CC=C)CC(=O)N[C@H](CO)Cc1ccccc1 | -3 | 12 | 0
O=C(NCC(F)(F)F)C1C(=O)Nc2ccccc2C(=O)N1C1CCCC1 (centres undefined) | -21 | -2 | 1
C#CC1(NC(=O)NC(C)(C)C)CCCCC1 | nt | -7 | 1
C[C@@H]1CN([C@H](C)CO)C(=O)c2cc(NC(=O)CCN3CCOCC3)ccc2O[C@H]1CN(C)S(C)(=O)=O | 9 | -12 | 17
COCc1cn(CC[C@H]2CC[C@@H](NC(=O)Nc3ccc(Cl)cc3)[C@@H](CO)O2)nn1 | 17 | 2 | 0
C[C@@H]1CN([C@@H](C)CO)C(=O)c2cc(NC(=O)C3CC3)ccc2O[C@@H]1CN(C)Cc1ccc(Oc2ccccc2)cc1 | 79* | 3 | nt
CO[C@@H]1CN(C)C(=O)c2cc(NS(=O)(=O)CC(F)(F)F)ccc2OC[C@H](C)N(C(=O)NC(C)C)C[C@H]1C | 11 | -16 | 0
C[C@@H]1CN([C@H](C)CO)C(=O)Cc2cc(NS(C)(=O)=O)ccc2O[C@H]1CN(C)S(=O)(=O)c1cn(C)cn1 | 2 | nt | 389*
COc1ccc(NC(=O)Nc2ccc3c(c2)CC(=O)N([C@@H](C)CO)C[C@H](C)[C@@H](CN(C)C(=O)Nc2ccccc2)O3)cc1 | 46* | -1 | 0
C[C@@H]1CN([C@@H](C)CO)C(=O)c2cc(NC(=O)C3CC3)ccc2O[C@H]1CN(C)Cc1ccc(Oc2ccccc2)cc1 | 33* | 2 | nt
C[C@@H]1CN([C@H](C)CO)S(=O)(=O)c2ccc(C3=CCCCC3)cc2O[C@H]1CN(C)C(=O)Cc1ccccc1 | 9 | 15* | 0
COCCNC(=O)C[C@@H]1C[C@H]2c3cc(NC(=O)Nc4ccc(OC)cc4)ccc3O[C@H]2[C@H](CO)O1 | 23* | 1 | 0
SMILES | DENV2 CPE rescue | SIRT5 inh | E-selectin induc
CCNC(=O)Nc1ccc2c(c1)C(=O)N(C)[C@@H]1CC[C@H](CC(=O)NCc3ccccc3F)O[C@@H]1CO2 | ? | 3 | 0
CN1C(=O)c2cc(NC(=O)C3CC3)ccc2OC[C@@H]2O[C@@H](CC(=O)NCc3ccccc3F)CC[C@H]21 | 12 | -4 | 0
COc1ccc2c3c(n(C)c2c1)[C@@H](CO)N(C(=O)Nc1ccc(F)cc1)CC31CCN(C(=O)c2ccccc2F)CC1 | 40* | -4 | 0
C[C@H]1CN([C@@H](C)CO)C(=O)c2cc(C#Cc3cccc(F)c3)cnc2O[C@H]1CN(C)C(=O)C1CCC1 | -8 | 2 | 0
C[C@H]1CN([C@@H](C)CO)C(=O)Cc2cc(NC(=O)Cn3cnnn3)ccc2O[C@H]1CN(C)C(=O)Nc1ccc(C(F)(F)F)cc1 | 10 | -3 | -7
CCC(C)N1C(=O)N(C)C2NC(=O)NC21 (centres undefined) | 2 | 25* | nt
CO[C@@H]1CN(C)C(=O)c2ccc(NC(=O)c3nc4ccccc4s3)cc2OC[C@@H](C)N(Cc2cccnc2)C[C@H]1C | nt | 102* | 0
c1ccc2c(c1)[nH]c1nc3nncn3nc12 | 7 | 18* | nt
COc1cc(-c2noc(CCCC(=O)Nc3ccc(C(N)=O)cc3)n2)cc(OC)c1OC | 10 | -1 | nt
Nn1c(C2CCCCC2)nc2ccccc2c1=O | 2 | -9 | 0
Cc1ccc(S(=O)(=O)Nc2ccc3c(c2)C(=O)N([C@H](C)CO)C[C@H](C)[C@@H](CN(C)S(=O)(=O)c2ccc(F)cc2)OCCCC[C@@H](C)O3)cc1 | -1 | 9 | 0
CC(=O)N1CCN(CC(O)COc2ccc(S(=O)(=O)N3CCOCC3)cc2)CC1 (centres undefined) | -6 | 1 | nt
CCn1c2ccccc2c2cc(NC(=O)c3cccc(OC)c3OC)ccc21 | 3 | -5 | nt
Cc1ccc(-c2nc3ccc(Cl)cn3c2Cc2ccsc2)cc1 | ? | -4 | 0
CC(C)C[C@@H](C(=O)NC1CCN(Cc2ccccc2)CC1)N1C(=O)N2CCc3c([nH]c4ccccc34)[C@@]2(C)C1=O | -9 | -17 | nt
O=C(NCCN1CCOCC1)C1CCCN(S(=O)(=O)c2ccc(F)cc2)C1 (centres undefined) | ? | -5 | 0
CC(=O)c1cccc(NC(=O)c2noc3c2CCc2ccccc2-3)c1 | 22* | -2 | nt
COCC(=O)N1CCCCN2[C@H](CO)[C@@H](c3ccc(C#Cc4cccnc4)cc3)[C@@H]2C1 | -3 | -2 | 0
O=C(Nc1ccccc1)N[C@@H]1CC[C@H](CCNS(=O)(=O)c2cccc(F)c2)O[C@H]1CO | 15 | 1 | 0
Fc1ccc(-c2nc3ccc(Cl)cn3c2Cc2ccsc2)cc1 | -12 | 28* | 0
CO[C@H]1CN(C)C(=O)c2ccc(NC(=O)Nc3ccc(C(F)(F)F)cc3)cc2OC[C@@H](C)NC[C@@H]1C | -18 | 6 | 0
